Assay results taken from ChEMBL document CHEMBL1145003, “Design and synthesis of highly potent benzodiazepine gamma-secretase inhibitors: preparation of (2S,3R)-3-(3,4-difluorophenyl)-2-(4-fluorophenyl)-4- hydroxy-N-((3S)-1-methyl-2-oxo-5- phenyl-2,3-dihydro-1H-benzo[e][1,4]-diazepin-3-yl)butyramide by use of an asymmetric Ireland-Claisen rearrangement” (J Med Chem, 2003).
Each block holds one compound with its values, some of them ahead of it.

Assay: Inhibitory activity against human gamma-secretase in SH-SY5Y neuroblastoma cells
Format: cell-based
Summary of the method: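 Whole-cell assay in SH-SY5Y neuroblastoma cells overexpressing exogenous substrate A4CTF, cleaved by endogenous human γ-secretase. IC50 determined over 0.3 nM to 10 µM; values are the mean of at least three determinations, reported with SD.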

Structure (SMILES): O=C1Nc2ccccc2C(c2ccccc2)=N[C@@H]1NC(=O)[C@@H](c1ccc(F)cc1)[C@H](CCO)c1ccc(F)c(F)c1
IC50: 35 nM

Structure (SMILES): CC[C@H](c1ccc(F)c(F)c1)[C@@H](C(=O)N[C@H]1N=C(c2ccccc2)c2ccccc2N(C)C1=O)c1ccc(F)cc1
IC50: 212 nM

Structure (SMILES): CO[C@H](c1ccc(Cl)c(Cl)c1)[C@H](C)C(=O)N[C@H]1N=C(c2ccccc2)c2ccccc2N(C)C1=O
IC50: 59 nM

Structure (SMILES): C[C@H](C(=O)N[C@H]1N=C(c2ccccc2)c2ccccc2N(C)C1=O)[C@H](OS(N)(=O)=O)c1ccc(Cl)c(Cl)c1
IC50: 450 nM

Structure (SMILES): CN1C(=O)[C@@H](NC(=O)[C@@H](c2ccc(F)cc2)[C@H](CO)c2ccc(F)c(F)c2)N=C(c2ccccc2)c2ccccc21
IC50: 0.07 nM

Structure (SMILES): CN1C(=O)[C@@H](NC(=O)[C@@H](c2ccc(F)cc2)C(O)c2ccc(Cl)c(Cl)c2)N=C(c2ccccc2)c2ccccc21 (stereo not given in full)
IC50: 1.2 nM

Structure (SMILES): CC(C(=O)N[C@H]1N=C(c2ccccc2)c2ccccc2N(C)C1=O)C(CO)c1ccc(F)c(F)c1 (stereo not given in full)
IC50: 6.9 nM

IC50: 0.07 nM
Structure (SMILES): O=C1Nc2ccccc2N(c2ccccc2)C[C@@H]1NC(=O)[C@@H](c1ccc(F)cc1)[C@H](CO)c1ccc(F)c(F)c1

Structure (SMILES): C[C@H](C(=O)N[C@H]1N=C(c2ccccc2)c2ccccc2N(C)C1=O)[C@H](OC(N)=O)c1ccc(Cl)c(Cl)c1
IC50: 2450 nM

Structure (SMILES): CC(C(=O)N[C@H]1N=C(c2ccccc2)c2ccccc2N(C)C1=O)/C(=N/O)c1ccc(Cl)c(Cl)c1 (stereo not given in full)
IC50: 35 nM

Structure (SMILES): C[C@H](Cc1ccc(Cl)c(Cl)c1)C(=O)N[C@H]1N=C(c2ccccc2)c2ccccc2N(C)C1=O
IC50: 320 nM

Structure (SMILES): CO/N=C(\c1ccc(Cl)c(Cl)c1)C(C)C(=O)N[C@H]1N=C(c2ccccc2)c2ccccc2N(C)C1=O (stereo not given in full)
IC50: > 10000 nM

Structure (SMILES): CN1C(=O)[C@@H](NC(=O)[C@H](c2ccc(F)cc2)[C@@H](O)c2ccc(Cl)c(Cl)c2)N=C(c2ccccc2)c2ccccc21
IC50: 67 nM

Structure (SMILES): CN1C(=O)[C@@H](NC(=O)[C@@H](c2ccc(F)cc2)C(O)c2ccc(F)c(F)c2)N=C(c2ccccc2)c2ccccc21 (stereo not given in full)
IC50: 0.8 nM

Structure (SMILES): C[C@@H](C(=O)N[C@H]1N=C(c2ccccc2)c2ccccc2N(C)C1=O)[C@@H](O)c1ccc(Cl)c(Cl)c1
IC50: 880 nM

Structure (SMILES): C[C@@H](C(=O)N[C@H]1N=C(c2ccccc2)c2ccccc2N(C)C1=O)[C@H](O)c1ccc(Cl)c(Cl)c1
IC50: 1340 nM

Structure (SMILES): CN1C(=O)[C@@H](NC(=O)[C@@H](Cc2ccc(Cl)c(Cl)c2)c2ccc(F)cc2)N=C(c2ccccc2)c2ccccc21
IC50: 15 nM

Structure (SMILES): C[C@H](C(=O)N[C@H]1N=C(c2ccccc2)c2ccccc2N(C)C1=O)[C@H](O)c1ccc(Cl)c(Cl)c1
IC50: 19 nM

Structure (SMILES): CC(C(=O)N[C@H]1N=C(c2ccccc2)c2ccccc2N(C)C1=O)C(=O)c1ccc(Cl)c(Cl)c1 (stereo not given in full)
IC50: 930 nM

Structure (SMILES): C[C@H](C(=O)N[C@H]1N=C(c2ccccc2)c2ccccc2N(C)C1=O)[C@@H](O)c1ccc(Cl)c(Cl)c1
IC50: 380 nM

Structure (SMILES): CN1C(=O)[C@@H](NC(=O)[C@H](c2ccc(F)cc2)[C@@H](O)c2ccc(F)c(F)c2)N=C(c2ccccc2)c2ccccc21
IC50: 9.6 nM

Structure (SMILES): C[C@H](C(=O)N[C@H]1N=C(c2ccccc2)c2ccccc2N(C)C1=O)[C@H](OCC(N)=O)c1ccc(Cl)c(Cl)c1
IC50: 4750 nM

Structure (SMILES): O=C1Nc2ccccc2C(c2ccccc2)=N[C@@H]1NC(=O)[C@@H](c1ccc(F)cc1)[C@H](CO)c1ccc(F)c(F)c1
IC50: 0.06 nM

Structure (SMILES): C=C[C@H](c1ccc(F)c(F)c1)[C@@H](C(=O)N[C@H]1N=C(c2ccccc2)c2ccccc2N(C)C1=O)c1ccc(F)cc1
IC50: 100 nM

Structure (SMILES): CN1C(=O)[C@@H](NC(=O)[C@@H](c2ccc(F)cc2)[C@H](CBr)c2ccc(F)c(F)c2)N=C(c2ccccc2)c2ccccc21
IC50: 6.7 nM
